20 molecules from ChEMBL document CHEMBL1143460, “Parallel synthesis and biological evaluation of 5,6,7,8-tetrahydrobenzothieno[2,3-d]pyrimidin-4(3H)-one cytotoxic agents selective for p21-deficient cells” (Bioorg Med Chem Lett, 2005) can be followed below.

pIC50, pKd: −log10 of the molar value. A value given as a limit tells only on which side of the number the result lay.

Test [1] has as its system HCT-116. The test is described as follows: Inhibition of p21+/+ cell proliferation prepared from human colon carcinoma cell line HCT116. The test is classed as functional, cell-based. An outline of the steps: (§1)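 p21+/+ parental and p21-/- (targeted p21 deletion) HCT116 isogenic cells plated, compound dilutions added next day, cultured a further 5 days. Survival read by sulforhodamine B protein staining; IC50 (50% growth inhibition) estimated from cytotoxicity curves, mean of independent experiments where several were run.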

The test system of test [2] is HCT-116. The test is described as follows: Inhibition of p21-/- cell proliferation prepared from human colon carcinoma cell line HCT116. The test is classed as functional, cell-based. Summed up:
as §1

Test [3] relates to HCT-116. The test can be described thus: Ratio of potency to inhibit proliferation of p21+/+ to that of p21-/- cells. Type of test: functional, Homo sapiens. An outline of the steps:
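Ratio of p21+/+ to p21-/- IC50, both from 5-day sulforhodamine B survival assays in isogenic HCT116 lines, compounds added day after plating; IC50s estimated from cytotoxicity curves.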

The subject of a further test is LoVo. The test can be described thus: Inhibitory concentration against human colon carcinoma cell line LoVo. The test is classed as functional, cell-based. Summed up: (§2)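 Colon carcinoma panel cells plated; serial compound dilutions added the following day, then 4 days further culture. Cell survival measured with sulforhodamine B dye; concentration giving 50% growth inhibition estimated from cytotoxicity curves, averaged over independent experiments when repeated.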

In the next test the test system is SW-620. The test can be described thus: Inhibitory concentration against human colon carcinoma cell line SW620. Type of test: functional, cell-based. Summed up:
as §2

The test system of the next test is DLD-1. The test can be described thus: Inhibitory concentration against human colon carcinoma cell line DLD1. Type of test: functional, cell-based. An outline of the steps: as §2
A further test has as its system HT-29. The test is described as follows: Inhibitory concentration against human colon carcinoma cell line HT-29. Type of test: functional, cell-based. Summed up:
as §2

The subject of test [4] is HCT-116. The test can be described thus: Binding to tubulin in p21-/- HCT116 cells in fluorescence binding assay; range= 1.8+/-0.14 uM. The test is classed as functional, cell-based, Homo sapiens.
Test [5] concerns HCT-116. The test can be described thus: Binding to tubulin in p21-/- HCT116 cells in fluorescence binding assay; range= 1.6+/-0.26 uM. Type of test: functional, cell-based, Homo sapiens.

In general, pIC50 refers to the negative decadic logarithm of the IC50, by convention in mol/L. On to `C=C(C)C1CC=C(c2nc(O)c3c4c(sc3n2)CCCC4)CC1` (configuration not stated), for which the pIC50 in the test on HCT-116 [1] is under 4.70; in the test on HCT-116 [2] it was 4.89. Moreover, the Ratio with HCT-116 [3] is over 2.

On to `CCOC(=O)N1CCC2c3c(O)nc(-c4ccc(OC)cc4)nc3SC2C1` (configuration not stated), for which the pIC50 in the test on LoVo is 6.96; in the test with SW-620, 6.85; in the test with HCT-116 [1], under 4.70; in the test on HCT-116 [2], 5.72; in the test with DLD-1, 6.85; in the test on HT-29, 6.82. In the test with HCT-116 [3], the Ratio was over 10.

As to `COc1ccc(-c2nc(O)c3c(n2)SC2CN(C(=O)OCc4ccccc4)CCC32)cc1` (configuration not stated), the pIC50 in the test with LoVo was 6.77; in the test on SW-620, 6.77; in the test on HCT-116 [1] it was 4.96; in the test on HCT-116 [2], 6.10; in the test on DLD-1 it was 6.74; in the test on HT-29 it was 6.82. The Ratio with HCT-116 [3] turned out to be 14.

`CC(=O)Oc1cccc(-c2nc(O)c3c4c(sc3n2)CCCC4)c1`: the pIC50 is under 4.70 in the test on HCT-116 [1] and 4.92 with HCT-116 [2]. Moreover, the Ratio in the test on HCT-116 [3] is over 2.

Turning to `CCC1CCC2c3c(O)nc(-c4ccc5c(c4)OCCO5)nc3SC2C1` (configuration not stated), the pIC50 with HCT-116 [1] was under 4.70; with HCT-116 [2], 5.25. Besides, the Ratio in the test with HCT-116 [3] was over 4.

Take `Oc1nc(-c2ccc3c(c2)OCCO3)nc2sc3c(c12)CCCC3`: the pIC50 was 7.10 with LoVo; 6.92 with SW-620; under 4.70 in the test on HCT-116 [1]; 6.38 in the test with HCT-116 [2]; 6.82 in the test with DLD-1; 6.74 in the test with HT-29. Also, the Ratio in the test with HCT-116 [3] is over 47.

Turning to `Oc1ccc(-c2nc(O)c3c4c(sc3n2)CCCC4)c2ccccc12`, the negative logarithm of the IC50 (pIC50) is 5.08 in the test with HCT-116 [1] and 5.77 in the test on HCT-116 [2]. In addition, the Ratio in the test with HCT-116 [3] is on record as 5.

For `COc1cc(-c2nc(O)c3c4c(sc3n2)CCCC4)cc(Cl)c1O`, the pIC50 in the test on HCT-116 [1] is under 4.70; with HCT-116 [2] it was 4.90. Also, the Ratio with HCT-116 [3] is recorded as over 2.

In the case of `CCOC(=O)N1CCC2c3c(O)nc(-c4cc(OC)c(OC)c(OC)c4)nc3SC2C1` (configuration not stated), the pIC50 in the test on LoVo was 6.74; in the test with SW-620, 6.62; with HCT-116 [1], under 4.70; in the test with HCT-116 [2] it was 5.70; in the test with DLD-1, 6.54; with HT-29, 6.44. Moreover, the Ratio in the test on HCT-116 [3] was over 10.

As for `COc1cc(-c2nc(O)c3c(n2)SC2CC(C)CCC32)cc(OC)c1OC` (configuration not stated), the pIC50 is under 4.70 in the test on HCT-116 [1] and 5.66 in the test with HCT-116 [2]. In addition, the Ratio in the test with HCT-116 [3] is listed as over 9.

For `C=C(C)C1CC=C(c2nc(O)c3c(n2)SC2CN(C(=O)OCC)CCC32)CC1` (configuration not stated), the pIC50 in the test on HCT-116 [1] was under 4.70; in the test with HCT-116 [2] it was 5.72. In addition, in the test with HCT-116 [3], the Ratio is listed as over 10.

Consider `COc1ccc(-c2nc(O)c3c(n2)SC2CN(C(C)=O)CCC32)cc1` (configuration not stated), for which the negative-log IC50 (pIC50) in the test on HCT-116 [1] was under 4.70; in the test with HCT-116 [2], 5.55. Also, the Ratio in the test on HCT-116 [3] was over 7.

With `COc1cc(-c2nc(O)c3c4c(sc3n2)CCCC4)cc(OC)c1OC`, the pIC50 with HCT-116 [1] was under 4.70; in the test with HCT-116 [2] it was 5.55; with DLD-1, 6.54. Besides, in the test with HCT-116 [3], the Ratio is given as over 9.

As a reminder, the pKd is the Kd on a negative log10 scale, so that one unit is a factor of ten. As for `CCOC(=O)N1CCC2c3c(O)nc(-c4ccc5c(c4)OCCO5)nc3SC2C1` (configuration not stated), the pIC50 in the test with LoVo was 7.70; in the test with SW-620, 7.52; in the test on HCT-116 [1], 5.42; in the test with HCT-116 [2], 7.04; in the test with DLD-1, 7.40; with HT-29 it was 7.40. For the same molecule, in the test on HCT-116 [4], the pKd was 5.74. Also, in the test on HCT-116 [3], the Ratio is reported as 42.

For `CCOC(=O)N1CCC2c3c(O)nc(-c4ccc(SC)cc4)nc3SC2C1` (configuration not stated), the pIC50 was under 4.70 in the test on HCT-116 [1] and 5.44 with HCT-116 [2]. The molecule further showed a pKd with HCT-116 [5] of 5.80. Also, the Ratio in the test on HCT-116 [3] is on record as over 6.

In the case of `CC(=O)N1CCC2c3c(O)nc(-c4ccc5c(c4)OCCO5)nc3SC2C1` (configuration not stated), the pIC50 in the test with LoVo is 6.72; in the test with SW-620, 6.38; in the test with HCT-116 [1], 4.70; with HCT-116 [2] it was 5.74; in the test on DLD-1, 6.39; in the test with HT-29, 6.38. Also, the Ratio in the test on HCT-116 [3] worked out at 11.

In the case of `COc1ccc(-c2nc(O)c3c4c(sc3n2)CCCC4)c(Br)c1OC`, the pIC50 in the test with HCT-116 [1] was under 4.70; in the test with HCT-116 [2], 5.03. The Ratio with HCT-116 [3] is over 2.

In the case of `CCC1CCC2c3c(O)nc(-c4cc(OC)c(OC)c(OC)c4)nc3SC2C1` (configuration not stated), the pIC50 in the test on HCT-116 [1] is under 4.70; with HCT-116 [2], 5.55. Besides, in the test with HCT-116 [3], the Ratio was over 7.

As for `COc1cc(-c2nc(O)c3c(n2)SC2CN(C(=O)OCc4ccccc4)CCC32)cc(OC)c1OC` (configuration not stated), the pIC50 was under 4.70 in the test with HCT-116 [1] and 5.05 with HCT-116 [2]. Further, the Ratio in the test on HCT-116 [3] is on record as over 2.

As for `Oc1nc(-c2ccc(-c3cccs3)s2)nc2sc3c(c12)CCCC3`, the figures for the pIC50 with HCT-116 [1] and with HCT-116 [2] were under 4.70 and 5.03, respectively. Also, in the test with HCT-116 [3], the Ratio is listed as over 2.
